The text below walks through data of PMC4843813 (ACS chemical biology, 2015).

The subject of data set [1] is human red blood cells. Briefly: micro-RNA mir-16 release from red blood cells. It counts as cell-based. To be noted: pH 5.4; 5 μM peptide, human RBCs, 37 °C, mir-16 by stem-loop qPCR on supernatant.
Data set [2] concerns human red blood cells. As to the kind of experiment: ATP release from red blood cells. It counts as cell-based. As to conditions: 5 μM peptide, human RBCs, 37 °C, ATPLite kit on supernatant.
The nature of data set [3]: Size-exclusion chromatography, association state in aqueous buffer. It counts as physicochemical. As to conditions: for apparent molecular weight, SEC: 150 mM NaCl, Superdex 75, 25 °C, 100 μM peptide.
Data set [4] can be described thus: Sedimentation equilibrium analytical ultracentrifugation in aqueous buffer. It counts as physicochemical. As to conditions: for apparent MW, AUC single-species fit: 150 mM NaCl, 25 °C, 35-50 krpm, global fit; for apparent MW, AUC single-species fit / aggregation state (apparent MW/peptide MW), AUC / –log(Kdissociation), monomer–hexamer equilibrium, AUC: 100 μM peptide; for –log(Kdissociation), monomer–hexamer equilibrium, AUC: error = SD of fit.

A short description of data set [5]: AUC self-association in C-14 betaine micelles. It counts as physicochemical. To be noted: 8 mM C-14 betaine, pH 7.4 and 5.5, peptide/betaine 1:50, 1:100, 1:200. Summed up: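 Sedimentation equilibrium run at 25 °C at 35, 40, 45 and 50 krpm. Test compound was dissolved in C-14 betaine micelles in 150 mM NaCl and 50 mM sodium phosphate. D2O was added to match micelle density: 17% at pH 7.4 and 22% at pH 5.5. Data were fitted by single-species and monomer–trimer equilibrium models.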

The nature of data set [6]: Circular dichroism thermal denaturation. The format is physicochemical. As to conditions: for [PSPF-EKG] at 50% folded and 300 K: calculated from the CD fit; for Tm of thermal denaturation by CD: reference concentration 4 μM.

Take “WSDLAKA LSDLAKA LSDLAKA LSDLAKA [PSPF-DKA]”: the “% miRNA at 5 μM, RBC lysis assay” value in data set [1] was 0.79 % relative to Triton X-100 controls. Besides, the “% ATP at 5 μM, RBC lysis assay” value in data set [2] (pH 5.4) is recorded as 5.79 % relative to Triton X-100 controls; in data set [2] (pH 7.5), 4.64 % relative to Triton X-100 controls.

For “WSDLAKG LSDLAKG LSDLAKG LSDLAKG [PSPF-DKG]”, the “% miRNA at 5 μM, RBC lysis assay” value in data set [1] is 7.47 % relative to Triton X-100 controls. Besides, the “aggregation state n (apparent MW fold over single peptide MW), SEC” value in data set [3] (pH 5.5) is on record as “only a poorly defined peak”. Moreover, the “apparent MW, AUC single-species fit” value in data set [4] (pH 5.5, 50 mM MES) was 24 000 Da. In data set [4] (pH 7.4), the “association state n suggested by AUC single-species fitting” value was 6; the “aggregation state (apparent MW/peptide MW), AUC” value amounted to 6.0; the “–log(Kdissociation), monomer–hexamer equilibrium, AUC” value was 28.7 ± 0.4. In data set [4] (pH 7.4, 50 mM Tris), the “apparent MW, AUC single-species fit” value is listed as 17 000 Da. The “% ATP at 5 μM, RBC lysis assay” value in data set [2] (pH 5.4) is reported as 24.1 % relative to Triton X-100 controls. Besides, the “% ATP at 5 μM, RBC lysis assay” value in data set [2] (pH 7.5) is reported as 7.54 % relative to Triton X-100 controls.

For the substance “WSDLAQA LSDLAQA LSDLAQA LSDLAQA [PSPF-DQA]”, the “% ATP at 5 μM, RBC lysis assay” value in data set [2] (pH 7.5) is 3.81 % relative to Triton X-100 controls.

For the substance “WSDLAQG LSDLAQG LSDLAQG LSDLAQG [PSPF-DQG]”, the “% miRNA at 5 μM, RBC lysis assay” value in data set [1] is given as 0.16 % relative to Triton X-100 controls. In addition, the “% ATP at 5 μM, RBC lysis assay” value in data set [2] (pH 5.4) is 8.61 % relative to Triton X-100 controls; in data set [2] (pH 7.5), 3.21 % relative to Triton X-100 controls.

As for “WSELAKA LSELAKA LSELAKA LSELAKA [PSPF-EKA]”, the “% miRNA at 5 μM, RBC lysis assay” value in data set [1] is 0.21 % relative to Triton X-100 controls. Further, the “% ATP at 5 μM, RBC lysis assay” value is on record as 3.66 % relative to Triton X-100 controls in data set [2] (pH 5.4) and 2.02 % relative to Triton X-100 controls in data set [2] (pH 7.5).

As for “WSELAKG LSELAKG LSELAKG LSELAKG [PSPF-EKG]”, in data set [5], the “self-association in detergent micelles” value is recorded as “weakly associates in detergent micelles”. The “apparent molecular weight, SEC” value was 15 000 Da in data set [3] (pH 5.5, 50 mM MES) and 19 000 Da in data set [3] (pH 7.4, 50 mM Tris). The “increase of free energy of the helical bundle as pH decreases from 7.4 to 5.5” value in data set [4] (AUC) stood at 0.7 kcal/mol peptide. In addition, the “association state n suggested by AUC single-species fitting” value in data set [4] (pH 5.5) and in data set [4] (pH 7.4) was 6 throughout. The “apparent MW, AUC single-species fit” value is listed as 16 000 Da in data set [4] (pH 5.5, 50 mM MES) and 18 000 Da in data set [4] (pH 7.4, 50 mM Tris). Further, the “aggregation state (apparent MW/peptide MW), AUC” value in data set [4] (pH 5.5) was determined as 5.5; in data set [4] (pH 7.4), 6.2. In addition, the “–log(Kdissociation), monomer–hexamer equilibrium, AUC” value is reported as 24.8 ± 0.1 in data set [4] (pH 5.5) and 28.0 ± 0.4 in data set [4] (pH 7.4). Further, the results for the “% ATP at 5 μM, RBC lysis assay” value in data set [2] (pH 5.4) and in data set [2] (pH 7.5) were 27.3 % relative to Triton X-100 controls and 3.38 % relative to Triton X-100 controls, respectively. For the same substance, in data set [6] (CD thermal denaturation), the “decrease of Tm from pH 7.4 to pH 5.5” value worked out at 5.6 K. Moreover, the “[PSPF-EKG] at 50% folded and 300 K” value in data set [6] (pH 5.5) is 0.31 µM; in data set [6] (pH 7.4), 0.14 µM. Besides, the “Tm of thermal denaturation by CD” value in data set [6] (pH 5.5) came out at 333.4 ± 0.1 K; in data set [6] (pH 7.4), 339.0 ± 0.1 K.

As for “WSELAQA LSELAQA LSELAQA LSELAQA [PSPF-EQA]”, the “% miRNA at 5 μM, RBC lysis assay” value in data set [1] was 0.02 % relative to Triton X-100 controls. Besides, the “% ATP at 5 μM, RBC lysis assay” value is 3.61 % relative to Triton X-100 controls in data set [2] (pH 5.4) and 3.69 % relative to Triton X-100 controls in data set [2] (pH 7.5).

Consider “WSELAQG LSELAQG LSELAQG LSELAQG [PSPF-EQG]”, for which the “% miRNA at 5 μM, RBC lysis assay” value in data set [1] is given as 2.64 % relative to Triton X-100 controls. Moreover, the figures for the “% ATP at 5 μM, RBC lysis assay” value in data set [2] (pH 5.4) and in data set [2] (pH 7.5) were 9.52 % relative to Triton X-100 controls and 3.36 % relative to Triton X-100 controls, respectively.

Turning to “WSHLAKA LSHLAKA LSHLAKA LSHLAKA [PSPF-HKA]”, the “% miRNA at 5 μM, RBC lysis assay” value in data set [1] is given as 0.02 % relative to Triton X-100 controls. Moreover, the “% ATP at 5 μM, RBC lysis assay” value was 5.7 % relative to Triton X-100 controls in data set [2] (pH 5.4) and 0.93 % relative to Triton X-100 controls in data set [2] (pH 7.5).

For “WSHLAKG LSHLAKG LSHLAKG LSHLAKG [PSPF-HKG]”, the “% miRNA at 5 μM, RBC lysis assay” value in data set [1] is on record as 0.44 % relative to Triton X-100 controls. In addition, the “% ATP at 5 μM, RBC lysis assay” value in data set [2] (pH 7.5) is recorded as 32.1 % relative to Triton X-100 controls.

For the substance “WSHLAQA LSHLAQA LSHLAQA LSHLAQA [PSPF-HQA]”, the “% miRNA at 5 μM, RBC lysis assay” value in data set [1] is reported as 1.43 % relative to Triton X-100 controls. Also, the “% ATP at 5 μM, RBC lysis assay” value in data set [2] (pH 7.5) is listed as 6.17 % relative to Triton X-100 controls.

Regarding “WSHLAQG LSHLAQG LSHLAQG LSHLAQG [PSPF-HQG]”, the “% miRNA at 5 μM, RBC lysis assay” value in data set [1] is reported as 0.64 % relative to Triton X-100 controls. For the same substance, the “% ATP at 5 μM, RBC lysis assay” value in data set [2] (pH 7.5) was 5.69 % relative to Triton X-100 controls.
